Laboratory results from ChEMBL document CHEMBL5724801, “EUbOPEN Chemogenomics Library - Multiplex” (2024).
Where “and” joins values, the source holds several entries; their conditions need not be identical. Equal values may be shown once.

System: HEK-293T
Assay: Multiplex assay against HEK293T
Assay type: toxicity, cell-based
Settings: human
Outline: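 With compound added, live cells were imaged on a CQ1 microscope at 37°C and 5% CO2; staining with Hoechst33342, BioTracker Green Microtubule Cytoskeleton Dye, MitoTracker Red and Annexin V Alexa Fluor 680 had been done at seeding. The CellPathfinder machine-learning gating scheme split cells into Hoechst high-intensity objects or normal cells, normal cells into healthy, pyknosed or fragmented nuclei, and pyknosed cells into mitotic or apoptotic. The tubulin, mitochondrial-mass and membrane-permeability phenotypes are per cents of healthy-nucleus cells.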

[1] = 12 h, 1 µM, compound concentration 1 uM
[2] = 12 h, 10 µM, compound concentration 10 uM
[3] = 24 h, 1 µM, compound concentration 1 uM
[4] = 24 h, 10 µM, compound concentration 10 uM
[5] = 48 h, 1 µM, compound concentration 1 uM
[6] = 48 h, 10 µM, compound concentration 10 uM

For `CC1(COc2ccc3c(c2)ncn3-c2ccc3cccc(N4CCC(N)CC4)c3n2)COC1` [CRENOLANIB], the “Population Apoptotic (%)” value [1] was 58% and 34%, the “Population Fragmented Nuclei (%)” value [1] was 14% and 10% and the “Population Healthy Nuclei (%)” value [1] was 79% and 80%. The “Population Hoechst High Intensity Objects (%)” value [1] was 3% and 6%, the “Population Membrane Permeable-Phenotype (%)” value [1] was 2% and 1% and the “Population Mitochondria Different-Phenotype (%)” value [1] was 23% and 51%. The “Population Mitotic Cells (%)” value [1] was 41% and 65%, the “Population Normal (%)” value [1] was 96% and 93% and the “Population Pyknosed Nuclei (%)” value [1] was 6% and 8%. For the same molecule, the “Population Tubulin-Different-Phenotype (%)” value [1] was 46% and 51%, the “Total Cell Count” value [1] was 412 and 332 and the “Population Apoptotic (%)” value [2] was 69% and 55%. For the same molecule, the “Population Fragmented Nuclei (%)” value [2] was 67% and 64%, the “Population Healthy Nuclei (%)” value [2] was 13% and 17% and the “Population Hoechst High Intensity Objects (%)” value [2] was 67% and 69%. The “Population Membrane Permeable-Phenotype (%)” value [2] was 0%, the “Population Mitochondria Different-Phenotype (%)” value [2] was 84% and 90% and the “Population Mitotic Cells (%)” value [2] was 30% and 45%. For the same molecule, the “Population Normal (%)” value [2] was 32% and 30%, the “Population Pyknosed Nuclei (%)” value [2] was 18% and 17% and the “Population Tubulin-Different-Phenotype (%)” value [2] was 68% and 50%. The “Total Cell Count” value [2] was 423 and 376, the “Population Apoptotic (%)” value [3] was 29% and 45% and the “Population Fragmented Nuclei (%)” value [3] was 20% and 15%. For the same molecule, the “Population Healthy Nuclei (%)” value [3] was 66% and 73%, the “Population Hoechst High Intensity Objects (%)” value [3] was 2% and 6% and the “Population Membrane Permeable-Phenotype (%)” value [3] was 2% and 1%. The “Population Mitochondria Different-Phenotype (%)” value [3] was 22% and 33%, the “Population Mitotic Cells (%)” value [3] was 70% and 54% and the “Population Normal (%)” value [3] was 97% and 93%. For the same molecule, the “Population Pyknosed Nuclei (%)” value [3] was 12% and 11%, the “Population Tubulin-Different-Phenotype (%)” value [3] was 23% and 35% and the “Total Cell Count” value [3] was 547 and 415. The “Population Apoptotic (%)” value [4] was 72%, the “Population Fragmented Nuclei (%)” value [4] was 60% and 69% and the “Population Healthy Nuclei (%)” value [4] was 16% and 15%. For the same molecule, the “Population Hoechst High Intensity Objects (%)” value [4] was 56% and 63%, the “Population Membrane Permeable-Phenotype (%)” value [4] was 0% and the “Population Mitochondria Different-Phenotype (%)” value [4] was 89% and 94%. The “Population Mitotic Cells (%)” value [4] was 27%, the “Population Normal (%)” value [4] was 43% and 36% and the “Population Pyknosed Nuclei (%)” value [4] was 23% and 14%. The “Population Tubulin-Different-Phenotype (%)” value [4] was 92% and 73%, the “Total Cell Count” value [4] was 394 and 334 and the “Population Apoptotic (%)” value [5] was 29% and 47%. For the same molecule, the “Population Fragmented Nuclei (%)” value [5] was 19% and 23%, the “Population Healthy Nuclei (%)” value [5] was 72% and 70% and the “Population Hoechst High Intensity Objects (%)” value [5] was 1%. The “Population Membrane Permeable-Phenotype (%)” value [5] was 1%, the “Population Mitochondria Different-Phenotype (%)” value [5] was 17% and 21% and the “Population Mitotic Cells (%)” value [5] was 70% and 52%. The “Population Normal (%)” value [5] was 98%, the “Population Pyknosed Nuclei (%)” value [5] was 7% and 6% and the “Population Tubulin-Different-Phenotype (%)” value [5] was 10% and 14%. For the same molecule, the “Total Cell Count” value [5] was 844 and 639, the “Population Apoptotic (%)” value [6] was 86% and 84% and the “Population Fragmented Nuclei (%)” value [6] was 51% and 47%. For the same molecule, the “Population Healthy Nuclei (%)” value [6] was 17% and 22%, the “Population Hoechst High Intensity Objects (%)” value [6] was 41% and 49% and the “Population Membrane Permeable-Phenotype (%)” value [6] was 0%. The “Population Mitochondria Different-Phenotype (%)” value [6] was 97% and 96%, the “Population Mitotic Cells (%)” value [6] was 13% and 15% and the “Population Normal (%)” value [6] was 59% and 50%. The “Population Pyknosed Nuclei (%)” value [6] was 30%, the “Population Tubulin-Different-Phenotype (%)” value [6] was 95% and 96% and the “Total Cell Count” value [6] was 400 and 298.
